For one assay, the system named is J774. Put plainly: Cytotoxicity against mouse J774 cells after 72 hrs by MTT assay. It is filed as cell-based. The following applies: J774, 72 h. Summed up: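 J774 murine macrophages (2×10^6 in 200 µL) incubated with a range of compound concentrations for 72 h at 37 °C/5% CO2. Viability by MTT. Pentamidine isethionate as reference. Experiments repeated at least three times.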

The test system of assay [1] is PBMC. Put plainly: Selectivity index, ratio of IC50 for PHA activated human PBMC cells to IC50 for human MDA-MB-435 cells. It is filed as functional.
The subject of the next assay is HCT-8. Kind of assay: Antineoplastic activity against human HCT8 cells after 72 hrs by MTT assay. The format is functional, cell-based. The following applies: HCT-8, 72 h. Summed up: (§1)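 Tumour lines kept in RPMI 1640 with 10% FBS, 2 mM glutamine, penicillin/streptomycin, 37 °C, 5% CO2. Seeded at 10^5 cells/mL (adherent) or 3×10^5 cells/mL (leukemia). Compounds 0.1–25 µg/mL in DMSO 1%, 72 h. Vehicle controls got equal DMSO. MTT 0.5 mg/mL for 3 h, formazan dissolved in DMSO, absorbance at 595 nm. Doxorubicin 0.01–5 µg/mL as positive control.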
A general note: Tetrazolium assays rely on reduction of a dye to a coloured formazan, in cell work by metabolically active cells.

In assay [2] the test system is MDA-MB-435. Kind of assay: Antineoplastic activity against human MDA-MB-435 cells after 72 hrs by MTT assay. The format is functional, cell-based. Particulars: MDA-MB-435, 72 h. The essentials:
as §1

Assay [3] relates to PBMC. Kind of assay: Selectivity index, ratio of IC50 for PHA activated human PBMC cells to IC50 for human HL60 cells. It is filed as functional.
A further assay has as its system SF-295. Put plainly: Antineoplastic activity against human SF295 cells after 72 hrs by MTT assay. The format is functional, cell-based. Particulars: SF-295, 72 h. The essentials:
as §1

In assay [4] the test system is Leishmania amazonensis. Put plainly: Antileishmanial activity against Leishmania amazonensis promastigotes after 72 hrs by MTT assay. The format is functional, organism-based. Summed up: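 Promastigotes grown at 26 °C in Schneider's medium with 10% FBS. Inoculum 1.0×10^6/ml, compounds 0–20 µM, 72 h at 26 °C. MTT (5 mg/mL solution) added for 2 h, then DMSO, OD at 570 nm. Pentamidine isethionate as reference. Experiments repeated at least three times; IC50 derived by software fitting.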

In assay [5] the test system is PBMC. Kind of assay: Cytotoxicity against PHA activated human PBMC cells after 72 hrs by MTT assay. It is filed as cell-based. Summed up:
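PBMC isolated from heparinized blood of healthy non-smoking donors (drug-free ≥15 days) by Ficoll-Hypaque density-gradient centrifugation. Plated at 3×10^5 cells/mL in RPMI 1640 with 20% FBS, glutamine and antibiotics, 37 °C, 5% CO2. Phytohemagglutinin (3%) added at start. After 24 h, compounds 0.1–25 µg/mL in DMSO 1% added for 72 h. MTT read-out at 595 nm.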

Assay [6] concerns Leishmania amazonensis. Put plainly: Antileishmanial activity against Leishmania amazonensis amastigotes infected in BALB/c mouse peritoneal macrophages after 72 hrs by microscopy. It is filed as functional, organism-based. The essentials:
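Resident BALB/c peritoneal macrophages in RPMI, 2×10^6/mL, 1 h at 37 °C, 5% CO2. Infected with stationary-phase promastigotes at 3:1 parasite/macrophage for 3 h, then washed with PBS. Compounds 0–20 µM in duplicate for 72 h. Hematological stain and light microscopy, amastigotes counted in ≥100 macrophages. Pentamidine reference. Repeated at least three times.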

The subject of assay [7] is PBMC. Put plainly: Selectivity index, ratio of IC50 for PHA activated human PBMC cells to IC50 for human HCT8 cells. The format is functional.
For a further assay, the system named is HL-60. Put plainly: Antineoplastic activity against human HL60 cells after 72 hrs by MTT assay. The following applies: HL-60, 72 h. The format is functional, cell-based. The essentials: as §1
Assay [8] relates to PBMC. Put plainly: Selectivity index, ratio of IC50 for PHA activated human PBMC cells to IC50 for human K562 cells. It is filed as functional.
Assay [9] deals with PBMC. Put plainly: Selectivity index, ratio of IC50 for PHA activated human PBMC cells to IC50 for human SF295 cells. The format is functional.
The subject of the next assay is K562. Kind of assay: Antineoplastic activity against human K562 cells after 72 hrs by MTT assay. The format is functional, cell-based. Particulars: K562, 72 h. Summed up:
as §1

In assay [10] the test system is MDA-MB-435. Put plainly: Ratio of doxorubicin IC50 to compound IC50 for human MDA-MB-435 cells. The format is functional.

Molecules are shown by their SMILES.

Consider `COc1ccc2c(c1)O[C@@H]1C3=C(OC[C@H]21)C(=O)c1ccccc1C3=O` (racemic), for which the IC50 (in general, the concentration needed to halve the response being measured) amounted to 49.5 µM in the assay with J774; 10.4 µM in the assay with HCT-8; 11.4 µM in the assay with MDA-MB-435 [2]; 17.7 µM in the assay with SF-295; 2.85 µM with Leishmania amazonensis [4]; 7.8 µM in the assay on PBMC [5]. Further, the IC50 with Leishmania amazonensis [6] was over 20 µM; in the assay with HL-60 it was 3.5 µM; in the assay on K562, 3.3 µM. Besides, the “Ratio IC50” value in the assay on PBMC [1] is recorded as 0.68; in the assay on PBMC [3], 2.22; in the assay with PBMC [7], 0.75; in the assay with PBMC [8], 9.4; with PBMC [9], 0.44.
For the molecule `COC(=O)c1ccc2c(c1)[C@H]1COC3=C(C(=O)c4ccccc4C3=O)[C@H]1O2` (racemic), the IC50 in the assay on J774 is 22.5 µM; in the assay with HCT-8, over 13 µM; with MDA-MB-435 [2], over 13 µM; in the assay on SF-295, over 13 µM; with Leishmania amazonensis [4], 2.8 µM; with Leishmania amazonensis [6], 0.5 µM. Also, the IC50 amounted to 4.1 µM in the assay with HL-60 and 8 µM in the assay on K562.
Take `COc1c2c(c(OC)c3ccccc13)[C@@H]1[C@H](CO2)c2ccccc2N1S(=O)(=O)c1ccc(C)cc1` (racemic): the IC50 with HCT-8 is over 51 µM; with MDA-MB-435 [2], over 51 µM; with SF-295 it was over 51 µM; in the assay with HL-60 it was over 51 µM; with K562, 46.7 µM.
Consider `COc1c2c(c(OC)c3ccccc13)[C@H]1Oc3ccccc3[C@H]1CO2` (racemic), for which the IC50 in the assay on HCT-8 amounted to 21.2 µM; with MDA-MB-435 [2] it was 30.8 µM; with SF-295 it was 22.4 µM; in the assay with HL-60, 17.4 µM; in the assay on K562 it was 13.5 µM.
For the molecule `O=C1C2=C(OCC=C2)C(=O)c2ccccc21`, the “Ratio IC50” value with PBMC [1] was found to be 0.78; in the assay with PBMC [3], 2.8; in the assay on PBMC [7], 0.5; in the assay on PBMC [9], 0.6. Further, the IC50 in the assay on HCT-8 was 2.8 µM; with MDA-MB-435 [2], 1.8 µM; in the assay on SF-295, 2.3 µM; in the assay on PBMC [5], under 1.4 µM; in the assay on HL-60, 0.5 µM.
Consider `O=C1C2=C(C(=O)c3ccccc31)[C@H]1Oc3ccccc3[C@H]1CO2` (racemic) [PTEROCARPANQUINONE], for which the IC50 is 18.5 µM in the assay on J774; 2.6 µM in the assay on HCT-8; 2.3 µM in the assay on MDA-MB-435 [2]; 3.6 µM in the assay with SF-295; 1.73 µM with Leishmania amazonensis [4]; over 20 µM in the assay on PBMC [5]. The half-maximal inhibitory concentration (IC50) with Leishmania amazonensis [6] is 1.45 µM; with HL-60 it was 1.3 µM. Moreover, the “Ratio IC50” value was 8.7 with PBMC [1]; 0.42 in the assay with MDA-MB-435 [10]; 15.4 in the assay on PBMC [3]; 7.7 in the assay on PBMC [7]; 12 with PBMC [8]; 5.5 with PBMC [9].
In the case of `O=C1C2=C(C(=O)c3ccccc31)[C@H]1Oc3ccc([N+](=O)[O-])cc3[C@H]1CO2` (racemic), the IC50 in the assay on J774 stood at 12.1 µM; in the assay with HCT-8 it was 8.3 µM; with MDA-MB-435 [2], 17.4 µM; with SF-295 it was 8.9 µM; in the assay on Leishmania amazonensis [4], 1.07 µM; with PBMC [5], 8.6 µM. Also, the IC50 in the assay on Leishmania amazonensis [6] is 1.85 µM; in the assay with HL-60 it was 6.3 µM. Moreover, the “Ratio IC50” value in the assay with PBMC [1] was 0.49; in the assay on PBMC [3], 1.36; with PBMC [7], 1.06; with PBMC [9], 0.96.
As to `c1ccc2c(c1)CC[C@@H]1c3ccccc3O[C@H]21`, the IC50 with HCT-8, in the assay on MDA-MB-435 [2], in the assay with SF-295, in the assay on HL-60 and in the assay on K562 was over 112 µM throughout.
For `COc1cccc2c1C(=O)c1c(O)c3c(c(O)c1C2=O)C[C@@](O)(C(=O)CO)C[C@@H]3O[C@H]1C[C@H](N)[C@H](O)[C@H](C)O1` [DOXORUBICIN], the figures for the IC50 in the assay on HL-60 and with K562 were 0.04 µM and 1.67 µM, respectively.
As to `Cc1ccc(S(=O)(=O)N2c3ccccc3[C@H]3COc4ccccc4[C@H]32)cc1`, the IC50 in the assay on HCT-8 came to 9 µM; in the assay with MDA-MB-435 [2], 5 µM; in the assay with SF-295, 31.5 µM; in the assay with HL-60, 6.1 µM; in the assay with K562, 6.4 µM.
As to `N=C(N)c1ccc(OCCCCCOc2ccc(C(=N)N)cc2)cc1` [PENTAMIDINE], the IC50 in the assay with J774 was found to be 70 µM; in the assay with Leishmania amazonensis [4], 2.2 µM; in the assay on Leishmania amazonensis [6], 1.5 µM.
For `Cc1ccc(S(=O)(=O)N2c3ccccc3[C@H]3COC4=C(C(=O)c5ccccc5C4=O)[C@H]32)cc1` (racemic), the half-maximal inhibitory concentration (IC50) in the assay on J774 is over 100 µM; in the assay on HCT-8 it was 0.6 µM; with MDA-MB-435 [2], 0.4 µM; in the assay on SF-295 it was 3.9 µM; with Leishmania amazonensis [4], 15 µM; in the assay on PBMC [5] it was 23 µM. Moreover, the IC50 in the assay with Leishmania amazonensis [6] was over 20 µM; in the assay with HL-60, 7.4 µM; in the assay on K562 it was 5.5 µM. Moreover, the “Ratio IC50” value stood at 57.7 in the assay with PBMC [1]; 2 in the assay on MDA-MB-435 [10]; 3.12 with PBMC [3]; 38.5 in the assay on PBMC [7]; 4.33 in the assay on PBMC [8]; 5.92 in the assay with PBMC [9].
`COc1cc(C=O)cc2c1O[C@@H]1C3=C(OC[C@H]21)C(=O)c1ccccc1C3=O` (racemic): the IC50 in the assay on J774 is 18 µM; with HCT-8, 6 µM; with MDA-MB-435 [2] it was 10.7 µM; with SF-295, 7.4 µM; in the assay with Leishmania amazonensis [4] it was 1.27 µM; with PBMC [5], 6 µM. In addition, the IC50 in the assay on Leishmania amazonensis [6] came out at 1.25 µM; in the assay on HL-60, 3 µM; in the assay on K562, 13.5 µM. Besides, the “Ratio IC50” value in the assay with PBMC [1] is on record as 0.56; with PBMC [3], 2; in the assay with PBMC [7], 1; in the assay on PBMC [9] it was 0.8.
On to `c1ccc2c(c1)O[C@@H]1c3ccccc3OC[C@H]21`, for which the IC50 in the assay on HCT-8, with MDA-MB-435 [2], in the assay with SF-295, with HL-60 and with K562 was over 112 µM each time.
Regarding `Cc1ccc(S(=O)(=O)N2c3ccccc3[C@H]3CCc4ccccc4[C@H]32)cc1`, the IC50 with J774 is 23 µM; with HCT-8 it was 3 µM; in the assay on MDA-MB-435 [2] it was 0.5 µM; in the assay on SF-295, over 62.5 µM; with Leishmania amazonensis [4], 4.85 µM; in the assay with PBMC [5], 7.2 µM. For the same molecule, the IC50 in the assay with Leishmania amazonensis [6] was determined as 2.15 µM; with HL-60 it was 1 µM; with K562, 1.9 µM. The “Ratio IC50” value in the assay with PBMC [1] is recorded as 14.4; in the assay with PBMC [3] it was 7.2; with PBMC [7], 2.4; with PBMC [9], 0.11.

(Values after ChEMBL document CHEMBL1926584, “Pterocarpanquinones, aza-pterocarpanquinone and derivatives: synthesis, antineoplasic activity on human malignant cell lines and antileishmanial activity on Leishmania amazonensis” (Bioorg Med Chem, 2011).)
